Assay results collected from several papers.
≈ marks a conversion by molar mass, not a printed value.
Organism: Pichia kudriavzevii

SMILES | assay | test system | conditions | quantity | result
CCCCCOc1c(OC)cc(NC(C)CCCNC(=O)C(N)Cc2ccccc2)c2nc(C(C)(C)C)ccc12 (stereo not shown) | microbial growth | ATCC6258 |  | IC50 | 7.37 µg/mL (≈ 13.4 µM)
C[C@@H]1[C@H](O)[C@@H](C)/C=C/C=C/C=C/C=C/C=C/C=C/C=C/[C@H](O[C@@H]2O[C@H](C)[C@@H](O)[C@H](N)[C@@H]2O)C[C@@H]2O[C@](O)(C[C@@H](O)C[C@@H](O)[C@H](O)CC[C@@H](O)C[C@@H](O)CC(=O)O[C@H]1C)C[C@H](O)[C@H]2C(=O)O | microbial growth, broth dilution | ATCC6258 |  | IC50 | 0.6 µg/mL (≈ 0.649 µM)
CCCCCCCCCCCCCN1CCNCC1 | microbial growth, broth dilution | ATCC6258 | 48 h | MIC | 0.975 µg/mL (≈ 3.63 µM)
CCCCCCCOc1c(OC)cc(NC(C)CCCNC(=O)C(N)C(C)CC)c2nc(C(C)(C)C)ccc12 (stereo not shown) | microbial growth | ATCC6258 |  | IC50 | 4.38 µg/mL (≈ 8.07 µM)
C[C@@H]1[C@H](O)[C@@H](C)/C=C/C=C/C=C/C=C/C=C/C=C/C=C/[C@H](O[C@@H]2O[C@H](C)[C@@H](O)[C@H](N)[C@@H]2O)C[C@@H]2O[C@](O)(C[C@@H](O)C[C@@H](O)[C@H](O)CC[C@@H](O)C[C@@H](O)CC(=O)O[C@H]1C)C[C@H](O)[C@H]2C(=O)O | microbial growth | ATCC6258 |  | IC50 | 0.95 µg/mL (≈ 1.03 µM)
Fc1ccc(C2(Cn3cncn3)CO2)c(F)c1 (stereo not shown) | microbial growth, broth dilution | ATCC6258 | 48 h | MIC | > 31.3 µg/mL
C#CCCCCCCCCC=CCC(O)CC(O)CO (stereo not shown) | microbial growth, broth dilution | ATCC6258 |  | IC50 | > 8 µg/mL
CCCCCOc1c(OC)cc(NC(C)CCCNC(=O)C(N)CC(C)C)c2nc(C(C)(C)C)ccc12 (stereo not shown) | microbial killing | ATCC6258 |  | MFC | 10 µg/mL (≈ 19.4 µM)
C[C@@H]1[C@H](O)[C@@H](C)/C=C/C=C/C=C/C=C/C=C/C=C/C=C/[C@H](O[C@@H]2O[C@H](C)[C@@H](O)[C@H](N)[C@@H]2O)C[C@@H]2O[C@](O)(C[C@@H](O)C[C@@H](O)[C@H](O)CC[C@@H](O)C[C@@H](O)CC(=O)O[C@H]1C)C[C@H](O)[C@H]2C(=O)O | microbial growth | ATCC6258 |  | MIC | 1.25 µg/mL (≈ 1.35 µM)
C[C@@H](c1ncncc1F)[C@](O)(Cn1cncn1)c1ccc(F)cc1F | microbial growth |  |  | MIC90 | 0.25 µg/mL (≈ 0.716 µM)
CCCCCCCCCCCCCCN1CCOCC1 | microbial growth, broth dilution | ATCC6258 | 48 h | MIC | > 31.3 µg/mL
CCCCCCOc1c(OC)cc(NC(C)CCCN)c2nc(C(C)(C)C)cc(C)c12 (stereo not shown) | microbial killing | ATCC6258 |  | MFC | 5 µg/mL (≈ 11.6 µM)
CCCCCCCCCN1CCN(CC(O)(Cn2cncn2)c2ccc(F)cc2F)CC1 (stereo not shown) | microbial growth, broth dilution | ATCC6258 | 48 h | MIC | 0.975 µg/mL (≈ 2.17 µM)
CCCCCCCOc1c(OC)cc(NC(C)CCCN)c2nc(C(C)(C)C)ccc12 (stereo not shown) | microbial killing | ATCC6258 |  | MFC | 5 µg/mL (≈ 11.6 µM)
CCCCCCCCCCCCCN1CCN(CC(O)(Cn2cncn2)c2ccc(F)cc2F)CC1 (stereo not shown) | microbial growth, broth dilution | ATCC6258 | 48 h | MIC | 0.975 µg/mL (≈ 1.93 µM)
CCCCCCOc1c(OC)cc(NC(C)CCCN)c2nc(C(C)(C)C)ccc12 (stereo not shown) | microbial growth | ATCC6258 |  | IC50 | 7.16 µg/mL (≈ 17.2 µM)
OC(CN1CCOCC1)(Cn1cncn1)c1ccc(F)cc1F (stereo not shown) | microbial growth, broth dilution | ATCC6258 | 48 h | MIC | > 31.3 µg/mL
C[C@@H]1[C@H](O)[C@@H](C)/C=C/C=C/C=C/C=C/C=C/C=C/C=C/[C@H](O[C@@H]2O[C@H](C)[C@@H](O)[C@H](N)[C@@H]2O)C[C@@H]2O[C@](O)(C[C@@H](O)C[C@@H](O)[C@H](O)CC[C@@H](O)C[C@@H](O)CC(=O)O[C@H]1C)C[C@H](O)[C@H]2C(=O)O | microbial growth |  |  | MIC90 | 0.125 µg/mL (≈ 0.135 µM)
CCCCCCCCOc1c(OC)cc(NC(C)CCCN)c2nc(C(C)(C)C)ccc12 (stereo not shown) | microbial growth | ATCC6258 |  | IC50 | 5.82 µg/mL (≈ 13.1 µM)
CC(=O)N1CCN(c2ccc(OCC3COC(Cn4ccnc4)(c4ccc(Cl)cc4Cl)O3)cc2)CC1 (stereo not shown) | microbial growth |  |  | MIC90 | 1 µg/mL (≈ 1.88 µM)
C#CCCCCCCCCCCCC(O)CC(O)CO (stereo not shown) | microbial growth, broth dilution | ATCC6258 |  | IC50 | > 200 µg/mL
CCCCCN1CCNCC1 | microbial growth, broth dilution | ATCC6258 | 48 h | MIC | > 31.3 µg/mL
